Experimental data: the M2OR odorant receptor database
Where a chain is given by its changes, count along the chain named.

Key:
Settings in all cases: stereoisomer not certain
OR1D5 (Homo sapiens) = target: T1, OR1D5 (Homo sapiens) (UniProt P58170)
T1 sequence (whole entry): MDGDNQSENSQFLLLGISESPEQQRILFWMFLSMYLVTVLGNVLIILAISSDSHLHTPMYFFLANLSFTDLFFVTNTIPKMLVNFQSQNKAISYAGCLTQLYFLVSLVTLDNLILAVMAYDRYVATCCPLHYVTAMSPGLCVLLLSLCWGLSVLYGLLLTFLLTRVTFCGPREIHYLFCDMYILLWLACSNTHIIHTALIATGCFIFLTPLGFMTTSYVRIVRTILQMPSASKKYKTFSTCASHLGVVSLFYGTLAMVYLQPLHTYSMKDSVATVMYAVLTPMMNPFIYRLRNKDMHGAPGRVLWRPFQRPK
In short: (§1)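 Each receptor–molecule pair is labelled responsive or non-responsive (inactive) according to whether the original authors judged the measured signal statistically different from baseline. The data were taken from the main text and supplementary material of published papers and checked for typos and inconsistencies. Assay methods differed by source, with transient luciferase assays in mammalian cell lines being common.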

OR1E1 (Homo sapiens) = target: T2, OR1E1 (Homo sapiens) (UniProt P30953)
T2 sequence (whole entry): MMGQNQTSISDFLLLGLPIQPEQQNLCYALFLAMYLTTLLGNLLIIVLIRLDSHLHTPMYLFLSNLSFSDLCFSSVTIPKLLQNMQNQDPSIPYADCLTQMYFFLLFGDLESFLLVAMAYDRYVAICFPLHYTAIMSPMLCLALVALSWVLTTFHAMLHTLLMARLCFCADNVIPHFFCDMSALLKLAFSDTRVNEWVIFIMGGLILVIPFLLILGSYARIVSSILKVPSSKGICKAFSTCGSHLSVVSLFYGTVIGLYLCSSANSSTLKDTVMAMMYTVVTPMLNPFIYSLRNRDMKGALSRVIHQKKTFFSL
In short: as §1

OR1E2 (Homo sapiens) = target: T3, OR1E2 (Homo sapiens) (UniProt P47887)
T3 sequence (whole entry): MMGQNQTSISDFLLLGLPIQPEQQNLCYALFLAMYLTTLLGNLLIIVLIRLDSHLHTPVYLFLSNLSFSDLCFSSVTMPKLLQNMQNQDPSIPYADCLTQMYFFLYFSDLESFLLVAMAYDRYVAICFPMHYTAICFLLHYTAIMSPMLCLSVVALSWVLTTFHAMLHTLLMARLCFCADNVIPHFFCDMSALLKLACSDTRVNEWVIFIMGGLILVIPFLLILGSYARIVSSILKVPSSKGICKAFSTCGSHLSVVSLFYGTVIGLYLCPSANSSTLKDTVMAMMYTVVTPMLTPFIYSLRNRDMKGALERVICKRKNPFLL
In short: as §1

OR1E2 = test system: T4, OR1E2
T4 sequence (whole entry): T3 sequence (whole entry) with C27R
In short: as §1

OR1F1 (Homo sapiens) = target: T5, OR1F1 (Homo sapiens) (UniProt O43749)
T5 sequence (whole entry): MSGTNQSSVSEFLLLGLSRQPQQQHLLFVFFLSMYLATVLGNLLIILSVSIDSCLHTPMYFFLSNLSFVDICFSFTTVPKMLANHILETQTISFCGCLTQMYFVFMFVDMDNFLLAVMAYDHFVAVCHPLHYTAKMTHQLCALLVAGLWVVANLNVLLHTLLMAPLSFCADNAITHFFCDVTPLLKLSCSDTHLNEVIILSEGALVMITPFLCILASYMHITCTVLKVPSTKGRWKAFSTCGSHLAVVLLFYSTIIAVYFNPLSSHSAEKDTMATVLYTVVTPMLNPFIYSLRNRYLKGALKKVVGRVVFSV
In short: as §1

OR1F12P (Homo sapiens) = target: T6, OR1F12P (Homo sapiens) (UniProt Q8NHA8)
T6 sequence (whole entry): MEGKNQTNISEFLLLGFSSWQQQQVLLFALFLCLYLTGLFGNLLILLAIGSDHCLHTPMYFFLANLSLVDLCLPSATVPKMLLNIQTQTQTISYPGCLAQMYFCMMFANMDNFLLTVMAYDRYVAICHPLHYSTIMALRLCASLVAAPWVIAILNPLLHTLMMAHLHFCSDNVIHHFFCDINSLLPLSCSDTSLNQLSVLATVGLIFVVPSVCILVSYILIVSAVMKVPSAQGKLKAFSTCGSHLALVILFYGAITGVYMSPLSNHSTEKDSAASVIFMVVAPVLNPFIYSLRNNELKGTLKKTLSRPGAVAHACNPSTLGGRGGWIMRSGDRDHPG
In short: as §1

OR1F1 = test system: T7, OR1F1
T7 sequence (whole entry): T5 sequence (whole entry) with F75S
In short: as §1

OR1G1 (Homo sapiens) = target: T8, OR1G1 (Homo sapiens) (UniProt P47890)
T8 sequence (whole entry): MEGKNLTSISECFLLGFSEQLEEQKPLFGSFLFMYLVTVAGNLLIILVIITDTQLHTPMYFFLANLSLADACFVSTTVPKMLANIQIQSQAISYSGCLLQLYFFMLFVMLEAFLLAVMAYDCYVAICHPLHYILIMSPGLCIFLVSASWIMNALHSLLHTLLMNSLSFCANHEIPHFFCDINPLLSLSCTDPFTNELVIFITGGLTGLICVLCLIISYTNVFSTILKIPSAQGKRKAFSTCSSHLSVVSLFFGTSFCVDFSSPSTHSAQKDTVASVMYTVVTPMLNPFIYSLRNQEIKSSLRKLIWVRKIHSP
In short: as §1

OR1I1 (Homo sapiens) = target: T9, OR1I1 (Homo sapiens) (UniProt O60431)
T9 sequence (whole entry): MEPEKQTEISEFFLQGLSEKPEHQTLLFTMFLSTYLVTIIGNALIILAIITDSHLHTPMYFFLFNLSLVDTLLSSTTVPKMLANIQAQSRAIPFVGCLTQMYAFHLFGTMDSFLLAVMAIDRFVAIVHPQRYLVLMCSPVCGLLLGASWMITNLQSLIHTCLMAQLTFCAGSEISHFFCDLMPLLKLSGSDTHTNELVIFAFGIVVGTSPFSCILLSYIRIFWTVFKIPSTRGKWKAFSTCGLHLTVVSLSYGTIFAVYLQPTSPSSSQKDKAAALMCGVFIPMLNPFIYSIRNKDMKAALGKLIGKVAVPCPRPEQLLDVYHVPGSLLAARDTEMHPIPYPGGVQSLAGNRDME
In short: as §1

OR1J1 (Homo sapiens) = target: T10, OR1J1 (Homo sapiens) (UniProt Q8NGS3)
T10 sequence (whole entry): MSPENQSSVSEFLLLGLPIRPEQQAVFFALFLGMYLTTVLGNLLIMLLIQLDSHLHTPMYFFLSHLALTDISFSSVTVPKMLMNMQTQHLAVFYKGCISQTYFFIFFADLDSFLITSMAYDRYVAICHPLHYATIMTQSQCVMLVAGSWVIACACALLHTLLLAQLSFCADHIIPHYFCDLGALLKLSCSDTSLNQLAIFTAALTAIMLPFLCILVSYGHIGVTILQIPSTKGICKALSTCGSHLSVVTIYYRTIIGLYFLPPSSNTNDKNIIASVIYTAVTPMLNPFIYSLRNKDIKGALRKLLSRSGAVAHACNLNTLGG
In short: as §1

OR1J2 (Homo sapiens) = target: T11, OR1J2 (Homo sapiens) (UniProt Q8NGS2)
T11 sequence (whole entry): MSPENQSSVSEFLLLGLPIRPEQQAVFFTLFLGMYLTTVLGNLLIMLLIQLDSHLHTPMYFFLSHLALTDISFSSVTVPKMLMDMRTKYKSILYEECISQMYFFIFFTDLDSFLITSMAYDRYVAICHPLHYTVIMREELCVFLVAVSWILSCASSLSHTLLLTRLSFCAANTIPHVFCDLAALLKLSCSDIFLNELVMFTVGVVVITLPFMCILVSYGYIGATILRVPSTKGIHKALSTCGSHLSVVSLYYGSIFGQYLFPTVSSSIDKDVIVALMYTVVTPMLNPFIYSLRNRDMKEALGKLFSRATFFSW
In short: as §1

OR1J4 (Homo sapiens) = target: T12, OR1J4 (Homo sapiens) (UniProt Q8NGS1)
T12 sequence (whole entry): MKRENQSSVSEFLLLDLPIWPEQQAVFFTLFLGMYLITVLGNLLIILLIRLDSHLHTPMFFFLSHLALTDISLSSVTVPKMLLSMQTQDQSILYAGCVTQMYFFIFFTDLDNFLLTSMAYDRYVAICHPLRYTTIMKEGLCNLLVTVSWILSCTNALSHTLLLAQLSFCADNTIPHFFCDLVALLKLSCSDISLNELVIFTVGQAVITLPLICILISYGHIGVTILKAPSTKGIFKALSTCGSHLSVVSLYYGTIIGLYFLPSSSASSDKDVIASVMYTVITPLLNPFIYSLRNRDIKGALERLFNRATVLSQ
In short: as §1

OR1K1 (Homo sapiens) = target: T13, OR1K1 (Homo sapiens) (UniProt Q8NGR3)
T13 sequence (whole entry): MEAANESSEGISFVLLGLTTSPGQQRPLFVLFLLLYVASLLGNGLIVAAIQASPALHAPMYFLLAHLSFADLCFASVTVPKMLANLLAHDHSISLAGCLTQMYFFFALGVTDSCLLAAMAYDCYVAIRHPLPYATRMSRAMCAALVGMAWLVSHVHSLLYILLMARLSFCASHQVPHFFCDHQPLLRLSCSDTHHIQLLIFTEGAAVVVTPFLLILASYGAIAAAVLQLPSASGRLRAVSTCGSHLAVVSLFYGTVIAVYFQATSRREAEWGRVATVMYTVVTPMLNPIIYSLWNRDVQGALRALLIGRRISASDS
In short: as §1

OR1L1 = test system: T14, OR1L1
T14 sequence (whole entry): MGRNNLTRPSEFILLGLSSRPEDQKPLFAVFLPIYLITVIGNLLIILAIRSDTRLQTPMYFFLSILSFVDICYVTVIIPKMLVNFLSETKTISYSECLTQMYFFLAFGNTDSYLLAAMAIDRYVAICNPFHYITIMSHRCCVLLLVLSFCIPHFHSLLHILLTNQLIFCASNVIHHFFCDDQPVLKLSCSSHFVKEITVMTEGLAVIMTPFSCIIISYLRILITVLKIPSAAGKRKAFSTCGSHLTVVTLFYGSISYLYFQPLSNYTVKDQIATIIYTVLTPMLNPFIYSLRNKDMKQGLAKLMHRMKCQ
In short: as §1

OR1D4 (Homo sapiens) = target: T15, OR1D4 (Homo sapiens) (UniProt P47884)
T15 sequence (whole entry): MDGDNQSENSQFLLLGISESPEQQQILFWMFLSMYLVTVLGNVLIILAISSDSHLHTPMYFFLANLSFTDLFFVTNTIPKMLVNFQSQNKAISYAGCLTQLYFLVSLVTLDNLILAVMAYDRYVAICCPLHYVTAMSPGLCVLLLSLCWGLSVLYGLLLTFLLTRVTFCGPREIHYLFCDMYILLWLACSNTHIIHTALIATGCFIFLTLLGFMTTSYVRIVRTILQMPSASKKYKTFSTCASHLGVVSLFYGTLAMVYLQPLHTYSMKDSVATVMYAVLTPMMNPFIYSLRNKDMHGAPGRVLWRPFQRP
In short: as §1

OR1E3 (Homo sapiens) = OR1E3 (Homo sapiens) (UniProt Q8WZA6)
In short: as §1

OR1L1 (Homo sapiens) = target: T16, OR1L1 (Homo sapiens) (UniProt Q8NH94)
T16 sequence (whole entry): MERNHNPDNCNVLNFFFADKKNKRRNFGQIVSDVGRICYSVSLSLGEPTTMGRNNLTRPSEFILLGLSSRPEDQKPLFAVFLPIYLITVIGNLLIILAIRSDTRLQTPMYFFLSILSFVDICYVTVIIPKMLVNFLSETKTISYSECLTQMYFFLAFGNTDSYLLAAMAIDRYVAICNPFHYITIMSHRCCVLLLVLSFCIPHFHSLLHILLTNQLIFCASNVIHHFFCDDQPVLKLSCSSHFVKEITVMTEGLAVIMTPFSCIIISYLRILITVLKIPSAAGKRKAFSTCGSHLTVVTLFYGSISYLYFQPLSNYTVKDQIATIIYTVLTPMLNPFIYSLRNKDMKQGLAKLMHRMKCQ
In short: as §1

Measured: odorant receptor agonist call

Sequence of OR1E3 (Homo sapiens) (Q8WZA6 whole entry): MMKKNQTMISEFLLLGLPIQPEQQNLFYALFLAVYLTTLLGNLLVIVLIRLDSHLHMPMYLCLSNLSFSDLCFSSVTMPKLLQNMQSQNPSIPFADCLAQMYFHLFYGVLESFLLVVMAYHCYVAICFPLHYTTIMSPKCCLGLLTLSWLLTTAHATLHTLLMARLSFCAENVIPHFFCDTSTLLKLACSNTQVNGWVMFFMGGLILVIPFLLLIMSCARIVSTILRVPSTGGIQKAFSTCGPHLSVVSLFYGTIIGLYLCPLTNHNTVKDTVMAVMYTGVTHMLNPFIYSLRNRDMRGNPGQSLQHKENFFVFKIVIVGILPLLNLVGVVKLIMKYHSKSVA

CCCC(S)CCOC(C)=O (stereo unspecified)
not listed: OR1D4 (Homo sapiens) | OR1E3 (Homo sapiens) | OR1L1 (Homo sapiens)
inactive: all other assays above

CC1=NC(C)C(C)S1 (stereo unspecified)
not listed: OR1D4 (Homo sapiens) | OR1E3 (Homo sapiens) | OR1L1 (Homo sapiens)
inactive: all other assays above

CCCCCCC(=O)[O-].[H+]
inactive: OR1G1 (Homo sapiens)

Cc1cnccn1
active: OR1G1 (Homo sapiens)

CCCCCCCCC(=O)OCC
active: OR1G1 (Homo sapiens)

CC(=O)c1c(C)c([N+](=O)[O-])c(C(C)(C)C)c([N+](=O)[O-])c1C
not listed: OR1E1 (Homo sapiens) | OR1E2 | OR1F1 | OR1J2 (Homo sapiens) | OR1J4 (Homo sapiens) | OR1L1
inactive: all other assays above

CCCCCCC=CCCC=O
not listed: OR1L1 | OR1D4 (Homo sapiens) | OR1E3 (Homo sapiens)
inactive: all other assays above
